Reference: ChEMBL document CHEMBL3397000, “Rapid synthesis of 4-arylchromenes from ortho-substituted alkynols: A versatile access to restricted isocombretastatin A-4 analogues as antitumor agents” (Eur J Med Chem, 2015)
pIC50: −log10 of the molar value.

How the values were obtained:
Ovis aries = species on record: Ovis aries; assay: Inhibition of sheep brain tubulin polymerization at 10 uM by DAPI staining-based fluorescence assay
[1] = Cytotoxicity against human HCT116 cells after 72 hrs by CellTitre-Blue assay; type: functional; conditions: HCT-116, 72 h
[2] = Inhibition of sheep brain tubulin polymerization by DAPI staining-based fluorescence assay; set-up: species or system Ovis aries
Outline: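 Tubulin was purified by two assembly–disassembly cycles and held at ~2–3 mg/mL in MES assembly buffer with MgCl₂, EGTA and GTP, pH 6.6. Assembly was followed continuously at 37 °C by DAPI fluorescence. IC50 is the concentration halving the maximum assembly rate versus the no-compound rate; mean of three experiments. Reference agents were run the same day.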

K562 = assay: Cytotoxicity against human K562 cells after 72 hrs by CellTitre-Blue assay; type: functional; conditions: K562, 72 h
Outline: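 Cells were kept in RPMI 1640 with 10% FCS and 1% glutamine, humidified, 37 °C, 5% CO₂. Plated at 5×10³ cells/well, grown 24 h, then exposed 72 h to compound delivered in DMSO (below 0.1% final). Viability was read by resazurin reduction over 2 h (fluorescence ex 560, em 590 nm). IC50 is the 50% signal loss relative to untreated wells; triplicate runs.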

MDA-MB-231 = assay: Cytotoxicity against human MDA-MB-231 cells after 72 hrs by CellTitre-Blue assay; type: functional; conditions: MDA-MB-231, 72 h
Outline: (§1)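 ATCC lines grown in DMEM (4.5 g/L glucose) with 10% FCS and 1% glutamine at 37 °C, 5% CO₂. Seeded at 5×10³ cells/well and cultured 24 h. Compound added from DMSO (final <0.1%) for 72 h. Resazurin (CellTiter-Blue) added for 2 h, then fluorescence read at ex 560/em 590 nm. IC50 is the 50% fluorescence drop versus untreated cells, in triplicate.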

[3] = Cytotoxicity against human H1299 cells after 72 hrs by CellTitre-Blue assay; type: functional; conditions: NCI-H1299, 72 h; outline: as §1
[4] = Cytotoxicity against human HCT116 cells at 10 uM after 72 hrs by CellTitre-Blue assay; type: functional; conditions: HCT-116, 72 h

For `COc1ccc2c(c1Br)OCC=C2c1cc(OC)c(OC)c(OC)c1`, the inhibition (Ovis aries) was less than 10% and the GI50 [1] was 300 nM.
Work on `COc1ccc(/C=C\c2cc(OC)c(OC)c(OC)c2)cc1O` [COMBRETASTATIN A4] yielded a pIC50 [2] of 5.85, a GI50 (K562) of 4.3 nM and a GI50 [1] of 2.1 nM. The GI50 (MDA-MB-231) was 3.2 nM and the GI50 [3] was 5.1 nM.
Work on `COc1ccc2c(c1N)OCCC2c1cc(OC)c(OC)c(OC)c1` (stereo not drawn) yielded a pIC50 [2] of 5.39, a GI50 (K562) of 70 nM and a GI50 [1] of 50 nM. The GI50 (MDA-MB-231) was 65 nM and the GI50 [3] was 60 nM.
Work on `COc1cc(C2=CCOc3ccc(-c4ccccc4)cc32)cc(OC)c1OC` yielded an inhibition (Ovis aries) of less than 10% and a GI50 [1] of 400 nM.
`COc1ccc2c(c1O)OCC=C2c1cc(OC)c(OC)c(OC)c1` showed a pIC50 [2] of 5.43, a GI50 (K562) of 32 nM and a GI50 [1] of 10 nM. For the same compound, the GI50 (MDA-MB-231) was 25 nM and the GI50 [3] was 15 nM.
In the case of `COc1ccc2c(c1O)OCCC2c1cc(OC)c(OC)c(OC)c1` (stereo not drawn), the pIC50 [2] was 5.21, the GI50 (K562) was 75 nM and the GI50 [1] was 75 nM. The GI50 (MDA-MB-231) was 60 nM and the GI50 [3] was 80 nM.
`C=C(c1ccc(OC)c(O)c1)c1cc(OC)c(OC)c(OC)c1` showed a pIC50 [2] of 5.66, a GI50 (K562) of 5.2 nM and a GI50 [1] of 2.2 nM. For the same compound, the GI50 (MDA-MB-231) was 4.1 nM and the GI50 [3] was 5 nM.
With `COc1cc(C2=CCOc3cc(F)ccc32)cc(OC)c1OC` the inhibition (Ovis aries) was less than 10% and the inhibition at 10 µM [4] was less than 10%.
Work on `COc1cc(C2=CCOc3cc(CO)ccc32)cc(OC)c1OC` yielded an inhibition (Ovis aries) of less than 10% and an inhibition at 10 µM [4] of less than 10%.
In the case of `COc1ccc2c(c1N)OCC=C2c1cc(OC)c(OC)c(OC)c1`, the pIC50 [2] was 5.30, the GI50 (K562) was 60 nM and the GI50 [1] was 50 nM. For the same compound, the GI50 (MDA-MB-231) was 65 nM and the GI50 [3] was 60 nM.
